Source: ChEMBL document CHEMBL4325893, “Synthesis and antibacterial profiles of targeted triclosan derivatives” (2019)
Converted amounts (≈) assume the structure as drawn.

What was measured:
Aeromonas hydrophila = assay: Antibacterial activity against Aeromonas hydrophila OCC 778 after 18 hrs; format: functional; details: OCC 778, 18 h
How it was run: (§1)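 Broth microdilution in Nutrient Broth No. 2; stocks in ethanol diluted to 0.01–128 µg/ml (triclosan) or 0.25–256 µg/ml (glycosides). Overnight 37 °C NB2 cultures diluted 1 in 10^4 in saline and added to the dilutions. Incubation at 37 °C with agitation, OD read every 15 min; MIC is the lowest concentration preventing any OD rise after 18 h.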

Citrobacter freundii [1] = assay: Antibacterial activity against Citrobacter freundii OCC 851 after 18 hrs; format: functional; details: OCC 851, 18 h; how it was run: as §1
Cronobacter sakazakii = assay: Antibacterial activity against Cronobacter sakazakii 29544 after 18 hrs; format: functional; details: Cronobacter sakazakii, 29544, 18 h; how it was run: as §1
Klebsiella aerogenes [2] = assay: Antibacterial activity against Enterobacter aerogenes ATCC 13048 after 18 hrs; format: functional; details: ATCC 13048, 18 h; how it was run: as §1
[3] = Antibacterial activity against Enterobacter cloacae ATCC 13047 after 18 hrs; format: functional, Enterobacter cloacae subsp. cloacae; details: ATCC 13047, 18 h; how it was run: as §1
Escherichia coli [4] = assay: Antibacterial activity against Escherichia coli ATCC 8739 after 18 hrs; format: functional; details: ATCC 8739, 18 h; how it was run: as §1
Escherichia coli [5] = assay: Antibacterial activity against Escherichia coli ATCC 10536 after 18 hrs; format: functional; details: ATCC 10536, 18 h; how it was run: as §1
Escherichia coli [6] = assay: Antibacterial activity against Escherichia coli ATCC 11775 after 18 hrs; format: functional; how it was run: as §1
Escherichia coli [7] = assay: Antibacterial activity against Escherichia coli ATCC 25922 after 18 hrs; format: functional; details: ATCC 25922, 18 h; how it was run: as §1
Escherichia coli [8] = assay: Antibacterial activity against Escherichia coli ATCC 35218 after 18 hrs; format: functional; details: ATCC 35218, 18 h; how it was run: as §1
Escherichia coli [9] = assay: Antibacterial activity against Escherichia coli 700728 after 18 hrs; format: functional; details: Escherichia coli, 700728, 18 h; how it was run: as §1
Escherichia coli [10] = assay: Antibacterial activity against Escherichia coli NCTC 13216 after 18 hrs; format: functional; details: NCTC 13216, 18 h; how it was run: as §1
Escherichia coli [11] = assay: Antibacterial activity against Escherichia coli OCC 122 after 18 hrs; format: functional; details: OCC 122, 18 h; how it was run: as §1
Escherichia hermannii = assay: Antibacterial activity against Escherichia hermannii 33650 after 18 hrs; format: functional; details: Atlantibacter hermannii, 33650, 18 h; how it was run: as §1
Hafnia alvei = assay: Antibacterial activity against Hafnia alvei 13337 after 18 hrs; format: functional; details: Hafnia alvei, 13337, 18 h; how it was run: as §1
Klebsiella aerogenes [12] = assay: Antibacterial activity against Klebsiella aerogenes NCTC 8167 after 18 hrs; format: functional; details: NCTC 8167, 18 h; how it was run: as §1
Klebsiella pneumoniae [13] = assay: Antibacterial activity against Klebsiella pneumoniae ATCC 10031 after 18 hrs; format: functional; details: ATCC 10031, 18 h; how it was run: as §1
Proteus mirabilis = assay: Antibacterial activity against Proteus mirabilis ATCC 12453 after 18 hrs; format: functional; details: ATCC 12453, 18 h; how it was run: as §1
Proteus vulgaris = assay: Antibacterial activity against Proteus vulgaris OCC 195 after 18 hrs; format: functional; details: OCC 195, 18 h; how it was run: as §1
Pseudomonas aeruginosa = assay: Antibacterial activity against Pseudomonas aeruginosa ATCC 27853 after 18 hrs; format: functional; details: ATCC 27853, 18 h; how it was run: as §1
Klebsiella pneumoniae [14] = assay: Antibacterial activity against Klebsiella pneumoniae ATCC 13883 after 18 hrs; format: functional; details: ATCC 13883, 18 h; how it was run: as §1
Citrobacter freundii [15] = assay: Antibacterial activity against Citrobacter freundii 8090 after 18 hrs; format: functional; details: Citrobacter freundii, 8090, 18 h; how it was run: as §1
Serratia marcescens = assay: Antibacterial activity against Serratia marcescens OCC 217 after 18 hrs; format: functional; details: OCC 217, 18 h; how it was run: as §1
Bacillus cereus = assay: Antibacterial activity against Bacillus cereus ATCC 14579 after 18 hrs; format: functional; details: ATCC 14579, 18 h; how it was run: as §1
Bacillus subtilis = assay: Antibacterial activity against Bacillus subtilis NCTC 10073 after 18 hrs; format: functional; details: NCTC 10073, 18 h; how it was run: as §1
Enterococcus faecalis [16] = assay: Antibacterial activity against Enterococcus faecalis ATCC 29212 after 18 hrs; format: functional; details: ATCC 29212, 18 h; how it was run: as §1
Enterococcus faecalis [17] = assay: Antibacterial activity against Enterococcus faecalis ATCC 33186 after 18 hrs; format: functional; details: ATCC 33186, 18 h; how it was run: as §1
Enterococcus faecium = assay: Antibacterial activity against Enterococcus faecium ATCC 19434 after 18 hrs; format: functional; details: ATCC 19434, 18 h; how it was run: as §1

Work on `OC[C@H]1O[C@H](Oc2cc(Cl)ccc2Oc2ccc(Cl)cc2Cl)[C@H](O)[C@@H](O)[C@@H]1O` yielded an MIC (Aeromonas hydrophila) of 256 µg/mL (≈ 567 µM), an MIC (Citrobacter freundii [1]) of 4 µg/mL (≈ 8.86 µM) and an MIC (Cronobacter sakazakii) of 8 µg/mL (≈ 17.7 µM). The MIC (Klebsiella aerogenes [2]) was 8 µg/mL (≈ 17.7 µM), the MIC [3] was 1 µg/mL (≈ 2.21 µM) and the MIC (Escherichia coli [4]) was 2 to 8 µg/mL (≈ 4.43 to 17.7 µM). The MIC (Escherichia coli [5]) was 2 to 8 µg/mL (≈ 4.43 to 17.7 µM), the MIC (Escherichia coli [6]) was 2 to 8 µg/mL (≈ 4.43 to 17.7 µM) and the MIC (Escherichia coli [7]) was 2 to 8 µg/mL (≈ 4.43 to 17.7 µM). The MIC (Escherichia coli [8]) was 2 to 8 µg/mL (≈ 4.43 to 17.7 µM), the MIC (Escherichia coli [9]) was 2 to 8 µg/mL (≈ 4.43 to 17.7 µM) and the MIC (Escherichia coli [10]) was 2 to 8 µg/mL (≈ 4.43 to 17.7 µM). The MIC (Escherichia coli [11]) was 2 to 8 µg/mL (≈ 4.43 to 17.7 µM), the MIC (Escherichia hermannii) was 1 µg/mL (≈ 2.21 µM) and the MIC (Hafnia alvei) was 1 µg/mL (≈ 2.21 µM). The MIC (Klebsiella aerogenes [12]) was 2 µg/mL (≈ 4.43 µM), the MIC (Klebsiella pneumoniae [13]) was 1 µg/mL (≈ 2.21 µM) and the MIC (Proteus mirabilis) was 2 µg/mL (≈ 4.43 µM). For the same compound, the MIC (Proteus vulgaris) was 4 µg/mL (≈ 8.86 µM), the MIC (Pseudomonas aeruginosa) was > 256 µg/mL and the MIC (Klebsiella pneumoniae [14]) was 1 µg/mL (≈ 2.21 µM). For the same compound, the MIC (Citrobacter freundii [15]) was 4 µg/mL (≈ 8.86 µM), the MIC (Serratia marcescens) was > 256 µg/mL and the MIC (Bacillus cereus) was 128 µg/mL (≈ 283 µM). The MIC (Bacillus subtilis) was 32 µg/mL (≈ 70.8 µM), the MIC (Enterococcus faecalis [16]) was 128 µg/mL (≈ 283 µM) and the MIC (Enterococcus faecalis [17]) was 128 µg/mL (≈ 283 µM). For the same compound, the MIC (Enterococcus faecium) was 256 µg/mL (≈ 567 µM).
